In article PMC4470474 (Analytical biochemistry, 2014):
Where two headings read alike, the source gives them in different places.

Tests used:
HDAC8 [1] = test: Inhibition of HDAC8 activity by magnesium; type: biochemical, human; details: 2 mM magnesium, continuous assay conditions; Figure S2
Co(II)-HDAC8 [2] = molecular target: T1, Co(II)-HDAC8 (Homo sapiens, UniProt Q9BY41); type: biochemical; details: for substrate inhibition at higher peptide concentrations: peptide 0 – 1600 μM; for effect of pre-incubation of the peptide with Chelex 100 on observed activity: ~6 % (v/v) Chelex 100, room temperature, three hours
T1 sequence (Q9BY41 1-377): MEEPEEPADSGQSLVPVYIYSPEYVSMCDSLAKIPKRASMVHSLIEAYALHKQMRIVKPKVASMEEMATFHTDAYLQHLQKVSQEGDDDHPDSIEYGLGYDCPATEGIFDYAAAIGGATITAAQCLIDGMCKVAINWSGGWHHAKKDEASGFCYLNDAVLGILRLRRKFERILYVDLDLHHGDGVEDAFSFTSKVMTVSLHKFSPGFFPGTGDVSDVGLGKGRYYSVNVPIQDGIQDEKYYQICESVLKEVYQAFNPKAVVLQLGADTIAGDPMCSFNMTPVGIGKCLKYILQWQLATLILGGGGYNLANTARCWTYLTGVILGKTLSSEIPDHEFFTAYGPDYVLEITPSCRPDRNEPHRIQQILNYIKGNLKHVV

Co(II)-HDAC8 [3] = molecular target: T1, Co(II)-HDAC8; test: Fluorescamine assay, HDAC8-catalyzed deacetylation; type: biochemical; details: 200 μM peptide, 0.5 μM HDAC8, 30°C
Method in brief: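 Started with 0.5 μM HDAC8 and quenched with 1 μM TSA at 0, 30, 60 and 90 min. Enzyme removed by 10K filtration. Flow-through mixed with 1 M boric acid pH 9 and fluorescamine, 10 min at RT. Fluorescence read at ex 340/em 460 nm against an N-α-acetyl lysine methyl ester standard curve (0–5 μM).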

HDAC8 [4] = details: HDAC8-catalyzed deacetylation; ref [25]; cited from earlier work
HDAC3/NCOR1 = HDAC3/NCOR1 (Homo sapiens, UniProt O15379+O75376); test: Optimized stopped coupled acetate assay, HDAC3/NCOR1-catalyzed deacetylation; type: biochemical; details: 100 μM peptide, 0.5 μM HDAC3/NCOR1
Method in brief: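 Started with 0.5 μM HDAC3/NCOR1 and quenched with 0.37% HCl at 0, 30, 60 and 90 min. Flash frozen at −80°C, then neutralised with 0.6% NaHCO₃. Pre-equilibrated ACS/citrate synthase/MDH coupler mix (ATP, NAD⁺, CoA, malate) added, 40 min at RT. NADH fluorescence read at ex 340/em 460 nm.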

Co(II)-HDAC8 [5] = molecular target: T1, Co(II)-HDAC8; test: Optimized continuous coupled acetate assay, HDAC8-catalyzed deacetylation; type: biochemical; details: Figure 5 legend, 100 μM peptide
Method in brief: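 Continuous coupled format in EDTA-stripped plates. Mixed 2:1 with Ac-KGGAKac-NH₂ (100 μM final). Started with Co(II)-HDAC8 (0.5–1 μM final). Rate taken from time-dependent NADH fluorescence (ex 340/em 460 nm).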

[6] = Michaelis-Menten fit, stopped coupled assay, 30°C, pH 8

Sequence of HDAC3/NCOR1 (O15379 whole entry): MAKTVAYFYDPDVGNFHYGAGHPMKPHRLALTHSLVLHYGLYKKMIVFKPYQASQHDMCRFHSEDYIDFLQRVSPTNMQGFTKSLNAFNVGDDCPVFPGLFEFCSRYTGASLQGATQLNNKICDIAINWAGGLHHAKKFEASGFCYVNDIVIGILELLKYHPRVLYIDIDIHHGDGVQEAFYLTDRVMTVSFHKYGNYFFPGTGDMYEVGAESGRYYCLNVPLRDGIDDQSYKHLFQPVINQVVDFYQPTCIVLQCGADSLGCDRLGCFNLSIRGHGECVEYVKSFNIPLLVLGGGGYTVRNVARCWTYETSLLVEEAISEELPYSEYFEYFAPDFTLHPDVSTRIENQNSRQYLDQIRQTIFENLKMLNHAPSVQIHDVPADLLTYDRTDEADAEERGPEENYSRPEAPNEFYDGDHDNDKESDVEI
Sequence of HDAC3/NCOR1 (O75376 395-489 partner limits assumed): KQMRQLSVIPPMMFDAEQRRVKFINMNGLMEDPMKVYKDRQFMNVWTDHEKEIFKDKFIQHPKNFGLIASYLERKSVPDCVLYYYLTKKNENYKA

magnesium
inhibition of HDAC8 activity (HDAC8 [1]): ~ 2 fold

Ac-KGGAKacW-NH2
increase of net transition state stabilization (Co(II)-HDAC8 [2]; addition of tryptophan or methylcoumarin moiety to the peptide): 0.1 to 0.5 kcal/mol | substrate inhibition at higher peptide concentrations (Co(II)-HDAC8 [2]; stopped coupled assay): modest to substantial inhibition was observed at higher peptide concentrations | effect of pre-incubation of the peptide with Chelex 100 on observed activity (Co(II)-HDAC8 [2]): no effect

Ac-KGGAKac-COO^−
lowering of kcat/KM relative to methylcoumarin peptide (Co(II)-HDAC8 [2]; C-terminal carboxylate vs methylcoumarin): 50 fold | Km (Co(II)-HDAC8 [2]; [6]): 730 µM | kcat (Co(II)-HDAC8 [2]; [6]): 0.041 s⁻¹ | kcat/KM (Co(II)-HDAC8 [2]; [6]): 56 M⁻¹ s⁻¹ | deacetylation rate (Co(II)-HDAC8 [2]; coupled acetate assay, 200 μM peptide, 0.5 μM HDAC8): 0.0021 ± 0.0003 µM/s | deacetylation rate (Co(II)-HDAC8 [3]): 0.0027 ± 0.0008 µM/s

Ac-KGGAKac-methylcoumarin [reference compound]
ΔΔG‡ (kcat/KM) (Co(II)-HDAC8 [2]; Ac-KGGAKac-methylcoumarin compared to the C-terminal carboxylate peptide): 2.3 kcal/mol | kcat/KM (HDAC8 [4]): 2800 M⁻¹ s⁻¹

Ac-KGGAKac-NH2
ΔΔG‡ (kcat/KM) (Co(II)-HDAC8 [2]; Ac-KGGAKac-NH2 compared to Ac-KGGAKac-COO^−): 1.6 kal/mol | initial rate for deacetylation (Co(II)-HDAC8 [2]; Figure 5 legend, side-by-side stopped assay, 0.5 μM Co(II)-HDAC8, 100 μM peptide): 0.018 ± 0.0021 µM/s | kcat/KM enhancement relative to Ac-KGGAKac-COO^− peptide (Co(II)-HDAC8 [2]; amide vs carboxylate): 9 fold | substrate inhibition at higher peptide concentrations (Co(II)-HDAC8 [2]; stopped coupled assay): modest to substantial inhibition was observed at higher peptide concentrations | effect of pre-incubation of the peptide with Chelex 100 on observed activity (Co(II)-HDAC8 [2]): no effect | initial rate of deacetylation (HDAC3/NCOR1): 0.015 ± 0.0016 µM/s | initial rate for deacetylation (Co(II)-HDAC8 [5]; 0.5 μM Co(II)-HDAC8): 0.011 ± 0.00041 µM/s | initial rate for deacetylation (Co(II)-HDAC8 [5]; 1 μM Co(II)-HDAC8): 0.022 ± 0.00043 µM/s
